According to ChEMBL document CHEMBL3227921, “Synthetic antagonists of in vivo responses by the rat uterus to oxytocin” (J Med Chem, 1979):
Calls of active or inactive are those of the source. The rule behind the calls is not given here. Numbered stars: 1 amine (or outer) side, 2 acyl side, 3 side chain; on linkers, the order of the positions; unused ones are H or OH. Bridge positions count the residues as written; N and C are the ends. Square brackets hold non-standard residues; d marks the D form. Peptide text beside a SMILES is read from it. * marks the point of attachment. X1 = O=C(CC1(S[*:2])CCCCC1)[*:1]; X3 = CCC(CC)(CC(=O)[*:1])S[*:2]; X2 = CC(C)(CC(=O)[*:1])S[*:2]; X4 = NC(=O)NC(=O)CN*; Mpa = O=C(O)CCS

Assays:
[1] = molecular target: T1, Oxytocin receptor (Rattus norvegicus) (UniProt P70536); test: Partial agonist activity at oxytocin receptor in rat uterus pretreated with diethylstilbestrol compound treated 1 min prior to oxytocin addition in presence of 0.5 mM Mg2+
T1 sequence (whole entry): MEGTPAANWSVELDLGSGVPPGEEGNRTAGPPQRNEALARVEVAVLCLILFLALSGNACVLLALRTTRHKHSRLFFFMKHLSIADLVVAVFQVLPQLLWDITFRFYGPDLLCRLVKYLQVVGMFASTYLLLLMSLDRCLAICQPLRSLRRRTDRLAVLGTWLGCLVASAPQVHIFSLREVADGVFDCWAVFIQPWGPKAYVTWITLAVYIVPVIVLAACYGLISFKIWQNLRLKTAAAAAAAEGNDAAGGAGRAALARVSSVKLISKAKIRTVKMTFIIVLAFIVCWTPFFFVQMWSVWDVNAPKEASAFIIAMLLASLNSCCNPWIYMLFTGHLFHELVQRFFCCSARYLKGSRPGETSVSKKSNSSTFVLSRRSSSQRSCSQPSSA

Oxytocin receptor [2] = molecular target: T2, Oxytocin receptor (Rattus norvegicus, UniProt P70536); test: Antagonist activity at oxytocin receptor in rat uterus pretreated with diethylstilbestrol compound treated 1 min prior to oxytocin addition in presence of 0.5 mM Mg2+; assay type: tissue-based; conditions: read-out: pA2 (converted)
T2 sequence (P70536 whole entry): T1 sequence (whole entry)
How it was run: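 Uterine horns from rats pretreated with diethylstilbestrol, bathed in Munsick's solution containing 0.5 mM Mg2+. Isometric contractions recorded, with antagonist added 1 min ahead of agonist. Schild pA2 taken as negative log molar antagonist concentration reducing the 2x-agonist response to the x-unit response without antagonist. Mean ± SE, number of assay groups given.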

Oxytocin receptor [3] = molecular target: T2, Oxytocin receptor; test: Antagonist activity at oxytocin receptor in rat uterus pretreated with diethylstilbestrol compound treated 1 min prior to oxytocin addition; assay type: tissue-based; conditions: read-out: pA2 (converted)
How it was run: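 Isolated uterine horns from diethylstilbestrol-pretreated rats suspended in Munsick's solution without Mg2+. Isometric contractions recorded. Antagonist added to bath 1 min before agonist. pA2 calculated by Schild's method: negative log of the molar antagonist concentration that reduces the response to 2x units of agonist to the response to x units without antagonist. Mean ± SE over assay groups.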

Rattus norvegicus [4] = test: Antioxytocic activity in iv dosed rat uterus pretreated with diethylstilbestrol compound treated 1 min prior to oxytocin injection; assay type: functional, organism-based; conditions: for Kb: read-out: pA2 (converted)
How it was run: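 Anesthetized diethylstilbestrol-pretreated rats, modified Bisset uterus assay. Antagonist given intravenously 1 min before agonist. Read-out was integrated intrauterine pressure over 10 min after agonist injection. In vivo "pA2" estimated by the Dyckes et al. method; pA2 6.00 corresponds to 67 nmol/kg i.v. and 7.00 to 6.7 nmol/kg. Mean ± SE over assay groups.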

[5] = (§1) Antagonist activity at rat vasopressin receptor
How it was run: (§2)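 Anesthetized rats, vasopressor responses recorded per Dekanski. Antagonist injected 1 min before agonist. In vivo "pA2" estimated by the method of Dyckes et al., which assumes a volume of distribution for the injected antagonist. Mean ± SE over assay groups.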

Rattus norvegicus [6] = species on record: Rattus norvegicus; test: as §1; how it was run: as §2

Structure (SMILES)	Activity [1]	Kb (Oxytocin receptor [2])	Kb (Oxytocin receptor [3])	pA2 [5]	Activity (Rattus norvegicus [6])	Kb (Rattus norvegicus [4])	Activity (Rattus norvegicus [4])
CC[C@H](C)[C@@H]1NC(=O)[C@H](Cc2ccc(O)cc2)NC(=O)CC2(CCCCC2)SSC[C@@H](C(=O)N2CCC[C@H]2C(=O)N[C@@H](CC(C)C)C(=O)NCC(N)=O)NC(=O)[C@H](CC(N)=O)NC(=O)[C@H](CCC(N)=O)NC1=O (YIQNCPLG-NH2; linker N-5 via X1)		70.8 nM	24.5 nM			224 nM	
CC[C@H](C)[C@@H]1NC(=O)[C@H](Cc2ccc(O)cc2)NC(=O)CC(C)(C)SSC[C@@H](C(=O)N2CCC[C@H]2C(=O)N[C@@H](CC(C)C)C(=O)NCC(N)=O)NC(=O)[C@H](CC(N)=O)NC(=O)[C@H]([C@@H](C)O)NC1=O (YITNCPLG-NH2; linker N-5 via X2)	Active	589 nM	30.2 nM	6.67		490 nM	
COc1ccc(C[C@@H]2NC(=O)CC(C)(C)SSC[C@@H](C(=O)N3CCC[C@H]3C(=O)N[C@@H](CCCN=C(N)N)C(=O)NCC(N)=O)NC(=O)[C@H](CC(N)=O)NC(=O)[C@H](CCC(N)=O)NC(=O)[C@H](Cc3ccccc3)NC2=O)cc1 (Y(Me)FQNCPRG-NH2; linker N-5 via X2)			24.5 nM				
CC[C@H](C)[C@@H]1NC(=O)[C@H](Cc2ccc(O)cc2)NC(=O)CC(CC)(CC)SSC[C@@H](C(=O)N2CCC[C@H]2C(=O)N[C@@H](CC(C)C)C(=O)NCC(N)=O)NC(=O)[C@H](CC(N)=O)NC(=O)[C@H]([C@@H](C)O)NC1=O (YITNCPLG-NH2; linker N-5 via X3)		43.7 nM	19.1 nM	6.3		339 nM	
CC[C@H](C)[C@@H]1NC(=O)[C@H](Cc2ccc(OC)cc2)NC(=O)CC(C)(C)SSC[C@@H](C(=O)N2CCC[C@H]2C(=O)N[C@@H](CC(C)C)C(=O)NCC(N)=O)NC(=O)[C@H](CC(N)=O)NC(=O)[C@H]([C@@H](C)O)NC1=O (Y(Me)ITNCPLG-NH2; linker N-5 via X2)		16.2 nM	22.9 nM	7.32		145 nM	
CC[C@H](C)[C@@H]1NC(=O)[C@H](Cc2ccc(O)cc2)NC(=O)CC2(CCCCC2)SSC[C@@H](C(=O)N2CCC[C@H]2C(=O)N[C@@H](CC(C)C)C(=O)NCC(N)=O)NC(=O)[C@H](CC(N)=O)NC(=O)[C@H]([C@@H](C)O)NC1=O (YITNCPLG-NH2; linker N-5 via X1)		15.5 nM	12.3 nM	5.86		115 nM	

More lines, main results first:

Activity [1]	Kb (Oxytocin receptor [2])	Kb (Oxytocin receptor [3])	pA2 [5]	Activity (Rattus norvegicus [6])	Structure (SMILES)	Kb (Rattus norvegicus [4])	Activity (Rattus norvegicus [4])
Active	2340 nM				CC[C@H](C)[C@@H]1NC(=O)[C@H](Cc2ccc(O)cc2)NC(=O)CC(C)(C)SSC[C@@H](C(=O)N2CCC[C@H]2C(=O)N[C@@H](CC(C)C)C(=O)NCC(N)=O)NC(=O)[C@H](CC(N)=O)NC(=O)[C@H](CCC(N)=O)NC1=O (YIQNCPLG-NH2; linker N-5 via X2)		
	245 nM	126 nM		Active	CC[C@H](C)[C@@H]1NC(=O)[C@H](Cc2ccc(OC)cc2)NC(=O)CCSSC[C@@H](C(=O)N2CCC[C@H]2C(=O)N[C@@H](CC(C)C)C(=O)NCC(=O)NC(N)=O)NC(=O)[C@H](CC(N)=O)NC(=O)[C@H](CCC(N)=O)NC1=O ([Mpa]Y(Me)IQNCPL-X4; disulfide 1-6)		Active
	151 nM	28.2 nM	6.83		CC[C@H](C)[C@@H]1NC(=O)[C@H](Cc2ccc(O)cc2)NC(=O)CC(CC)(CC)SSC[C@@H](C(=O)N2CCC[C@H]2C(=O)N[C@@H](CC(C)C)C(=O)NCC(N)=O)NC(=O)[C@H](CC(N)=O)NC(=O)[C@H](CCC(N)=O)NC1=O (YIQNCPLG-NH2; linker N-5 via X3)	631 nM	
	15.8 nM	17.4 nM	7.59		CC[C@H](C)[C@@H]1NC(=O)[C@H](Cc2ccc(OC)cc2)NC(=O)CC(C)(C)SSC[C@@H](C(=O)N2CCC[C@H]2C(=O)N[C@@H](CC(C)C)C(=O)NCC(N)=O)NC(=O)[C@H](CC(N)=O)NC(=O)[C@H](CCC(N)=O)NC1=O (Y(Me)IQNCPLG-NH2; linker N-5 via X2)	138 nM	
